In assay [1] the target is Sodium-dependent serotonin transporter (Rattus norvegicus, UniProt P31652). The assay can be described thus: Displacement of [3H]paroxetine from Serotonin transporter of rat caudate putamen. In kind it is tissue-based. A general note: Loss of bound radioactivity is the signal in a displacement assay; it reports binding, not function.
Assay [2] deals with T1, Sodium-dependent dopamine transporter (Rattus norvegicus, UniProt P23977). Briefly: Inhibition of [3H]dopamine uptake into rat striatal synaptosomes. The format is functional, subcellular, Brain. The essentials: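 [3H]Dopamine uptake run at 33 °C, in a buffer whose ion concentrations differ from those of the binding assays.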
Assay [3] deals with T1, Sodium-dependent dopamine transporter. The assay can be described thus: Displacement of [3H]WIN-35428 from Dopamine transporter of rat caudate putamen. In kind it is tissue-based. The essentials: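 Radioligand displacement binding to brain DAT, incubated at 0 °C.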

T1 sequence (P23977 whole entry): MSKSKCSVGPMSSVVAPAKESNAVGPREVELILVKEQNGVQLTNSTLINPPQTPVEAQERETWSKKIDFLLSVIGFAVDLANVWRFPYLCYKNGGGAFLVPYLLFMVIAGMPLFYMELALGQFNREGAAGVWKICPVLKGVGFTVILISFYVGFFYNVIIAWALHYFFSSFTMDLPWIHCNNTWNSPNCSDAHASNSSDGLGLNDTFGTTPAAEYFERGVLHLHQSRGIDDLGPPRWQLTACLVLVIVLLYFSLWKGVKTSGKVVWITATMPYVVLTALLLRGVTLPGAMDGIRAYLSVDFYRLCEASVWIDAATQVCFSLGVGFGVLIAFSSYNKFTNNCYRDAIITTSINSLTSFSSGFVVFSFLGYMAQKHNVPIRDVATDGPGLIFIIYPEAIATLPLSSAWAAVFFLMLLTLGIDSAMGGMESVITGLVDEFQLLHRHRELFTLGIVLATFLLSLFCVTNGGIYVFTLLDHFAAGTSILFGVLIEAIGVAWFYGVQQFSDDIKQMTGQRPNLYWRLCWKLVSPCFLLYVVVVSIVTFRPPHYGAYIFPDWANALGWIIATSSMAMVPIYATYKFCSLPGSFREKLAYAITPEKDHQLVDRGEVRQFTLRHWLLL
Chain of Sodium-dependent serotonin transporter (P31652 whole entry): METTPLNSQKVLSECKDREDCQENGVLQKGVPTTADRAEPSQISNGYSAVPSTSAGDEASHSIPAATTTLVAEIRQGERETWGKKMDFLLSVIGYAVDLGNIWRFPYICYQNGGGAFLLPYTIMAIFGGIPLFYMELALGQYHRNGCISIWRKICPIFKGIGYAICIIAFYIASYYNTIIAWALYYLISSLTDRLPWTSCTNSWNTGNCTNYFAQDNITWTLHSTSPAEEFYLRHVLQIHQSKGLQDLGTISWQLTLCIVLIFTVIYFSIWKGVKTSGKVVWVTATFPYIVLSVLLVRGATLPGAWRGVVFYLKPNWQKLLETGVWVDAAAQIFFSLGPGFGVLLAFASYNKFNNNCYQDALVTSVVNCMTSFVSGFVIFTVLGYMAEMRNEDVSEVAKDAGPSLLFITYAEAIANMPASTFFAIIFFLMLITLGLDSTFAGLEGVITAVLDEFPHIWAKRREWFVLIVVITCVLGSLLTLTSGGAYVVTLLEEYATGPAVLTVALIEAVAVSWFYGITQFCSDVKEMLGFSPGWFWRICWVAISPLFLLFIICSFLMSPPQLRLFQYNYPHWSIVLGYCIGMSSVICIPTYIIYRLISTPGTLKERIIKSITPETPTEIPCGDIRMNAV

In general, IC50 refers to the midpoint of a concentration-inhibition curve. A lower IC50 goes with greater potency. As to `CN1C2CCCC1[C@H](OC(c1ccc(F)cc1)c1ccc(F)cc1)C2` (stereo partly specified), the results for the half-inhibitory concentration (IC50) in assay [1], in assay [2] and in assay [3] were greater than 100000 nM, 347 nM and 900 nM, respectively.
`CN1C2C[C@H](OC(c3ccccc3)c3ccccc3)CC1[C@@H](O)C2` (stereo partly specified): the IC50 in assay [1] is greater than 100000 nM; in assay [2], 149 nM; in assay [3], 1300 nM.
For `CN1C2CCCC1[C@@H](OC(c1ccc(F)cc1)c1ccc(F)cc1)C2` (stereo partly specified), in that order: greater than 2000 nM, 199 nM and 1130 nM.
`CN1C2C[C@H](OC(c3ccccc3)c3ccc(Cl)cc3)CC1[C@@H](O)C2` (stereo partly specified): the IC50 in assay [1] was greater than 100000 nM; in assay [2] it was 39.1 nM; in assay [3] it was 600 nM.
For the compound `COCO[C@H]1CC2C[C@H](OC(c3ccccc3)c3ccc(Cl)cc3)CC1N2C` (stereo partly specified), the figures for the IC50 in assay [1], in assay [2] and in assay [3] were greater than 100000 nM, 194 nM and 400 nM, respectively.
For `COCO[C@@H]1CC2C[C@H](OC(c3ccc(F)cc3)c3ccc(F)cc3)CC1N2C` (stereo partly specified), in that order: 3500 nM, 491 nM and 2500 nM.
For `COCO[C@H]1CC2C[C@H](OC(c3ccccc3)c3ccccc3)CC1N2C` (stereo partly specified), in that order: greater than 100000 nM, 1080 nM and 4500 nM.
The like results for `CN1C2C[C@H](OC(c3ccc(F)cc3)c3ccc(F)cc3)CC1[C@H](O)C2` (stereo partly specified) were, in that order, greater than 100000 nM, 162 nM and 140 nM.
As to `COCO[C@H]1CC2C[C@H](OC(c3ccc(F)cc3)c3ccc(F)cc3)CC1N2C` (stereo partly specified), the figures for the IC50 in assay [1], in assay [2] and in assay [3] were greater than 100000 nM, 79.7 nM and 340 nM, respectively.
For `CN1C2C[C@H](OC(c3ccc(F)cc3)c3ccc(F)cc3)CC1[C@@H](O)C2` (stereo partly specified), in that order: 11000 nM, 8.1 nM and 12 nM.
The like results for `CO[C@@H]1CC2C[C@H](OC(c3ccc(F)cc3)c3ccc(F)cc3)CC1N2C` (stereo partly specified) were, in that order, 280 nM, 12.4 nM and 10 nM.
For `CO[C@H]1CC2C[C@H](OC(c3ccccc3)c3ccccc3)CC1N2C` (stereo partly specified), in that order: greater than 100000 nM, 139 nM and 276 nM.
With `CO[C@H]1CC2C[C@H](OC(c3ccc(F)cc3)c3ccc(F)cc3)CC1N2C` (stereo partly specified), the IC50 in assay [1] was greater than 100000 nM; in assay [2], 104 nM; in assay [3] it was 25 nM.
The like results for `CO[C@H]1CC2C[C@H](OC(c3ccccc3)c3ccc(Cl)cc3)CC1N2C` (stereo partly specified) were, in that order, greater than 100000 nM, 179 nM and 32 nM.
As for `CO[C@@H]1CC2CC(OC(c3ccccc3)c3ccc(Cl)cc3)CC1N2C` (single isomer, unassigned), the half-inhibitory concentration (IC50) was greater than 100000 nM in assay [1], 519 nM in assay [2] and 750 nM in assay [3].
For `CO[C@@H]1CC2CC(OC(c3ccccc3)c3ccccc3)CC1N2C` (single isomer, unassigned), in that order: greater than 100000 nM, 240 nM and 975 nM.
The like results for `CO[C@@H]1CC2CC(OC(c3ccc(F)cc3)c3ccc(F)cc3)CC1N2C` (single isomer, unassigned) were, in that order, greater than 10 nM, 165 nM and 95 nM.

Values taken from ChEMBL document CHEMBL1144420 (J Med Chem, 2005).
